Measurements taken from ChEMBL document CHEMBL4196006, “Aryl thiosemicarbazones for the treatment of trypanosomatidic infections” (Eur J Med Chem, 2018).
One block for each compound: values may come before it. The source made the active and inactive calls. The calls are words filed in the database; no cut-off is given here.

Assays:
THP-1 = assay: Cytotoxicity against human THP1 cells assessed as decrease in viable cells after 72 hrs by MTT assay; assay type: cell-based; details: thp-1, 72 h
Method in brief: (§1)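 THP-1-derived macrophages exposed to compounds for 72 h, tested at 100 μM or in dose-response; viability read by MTT colorimetric assay.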

Cytochrome P450 2C9 = Cytochrome P450 2C9 (Homo sapiens, UniProt P11712); assay: Inhibition of human microsomal CYP2C9 expressed in baculovirus infected BTI-TN-5B1-4 cells incubated for 30 mins by luciferase assay
Chain of Cytochrome P450 2C9 (P11712 whole entry): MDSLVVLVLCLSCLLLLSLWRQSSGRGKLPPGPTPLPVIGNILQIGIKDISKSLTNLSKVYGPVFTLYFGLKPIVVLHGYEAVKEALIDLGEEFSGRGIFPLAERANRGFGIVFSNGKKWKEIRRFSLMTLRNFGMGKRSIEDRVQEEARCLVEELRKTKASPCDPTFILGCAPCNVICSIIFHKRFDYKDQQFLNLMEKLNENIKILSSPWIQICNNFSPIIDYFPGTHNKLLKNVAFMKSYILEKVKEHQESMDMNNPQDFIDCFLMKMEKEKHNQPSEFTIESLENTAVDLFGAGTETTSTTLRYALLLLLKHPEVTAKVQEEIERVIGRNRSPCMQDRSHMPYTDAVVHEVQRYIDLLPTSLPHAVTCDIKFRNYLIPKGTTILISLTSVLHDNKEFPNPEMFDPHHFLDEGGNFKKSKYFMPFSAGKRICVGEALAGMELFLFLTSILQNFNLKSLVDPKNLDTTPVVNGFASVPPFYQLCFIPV

Cytochrome P450 3A4 = Cytochrome P450 3A4 (Homo sapiens, UniProt P08684); assay: Inhibition of human microsomal CYP3A4 expressed in baculovirus infected BTI-TN-5B1-4 cells incubated for 30 mins by luciferase assay; assay type: ADME
Chain of Cytochrome P450 3A4 (P08684 whole entry): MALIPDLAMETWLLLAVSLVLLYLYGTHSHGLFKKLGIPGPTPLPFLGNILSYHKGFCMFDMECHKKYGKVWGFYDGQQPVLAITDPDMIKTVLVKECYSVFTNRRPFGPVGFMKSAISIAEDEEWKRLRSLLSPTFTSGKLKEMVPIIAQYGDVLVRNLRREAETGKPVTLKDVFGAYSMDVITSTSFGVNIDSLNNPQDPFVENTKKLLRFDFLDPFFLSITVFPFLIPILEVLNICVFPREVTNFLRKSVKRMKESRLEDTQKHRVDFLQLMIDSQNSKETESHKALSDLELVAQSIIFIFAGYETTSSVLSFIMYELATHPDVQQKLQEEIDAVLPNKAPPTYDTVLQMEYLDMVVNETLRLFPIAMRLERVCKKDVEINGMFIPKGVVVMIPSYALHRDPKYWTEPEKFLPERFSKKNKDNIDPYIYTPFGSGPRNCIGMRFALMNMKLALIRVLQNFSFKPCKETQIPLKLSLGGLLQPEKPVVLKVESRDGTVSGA

U2OS = assay: Cytotoxicity against human U2OS cells assessed as decrease in viable cells after 72 hrs by cell number count in anti-T. cruzi high content imaging assay; details: u2os, 72 h
Trypanosoma brucei [1] = assay: Antitrypanosomal activity against Trypanosoma brucei Lister 427 bloodstream form at 4 uM after 72 hrs by resazurin dye-based assay relative to control; assay type: functional
Trypanosoma brucei [2] = assay: Antitrypanosomal activity against Trypanosoma brucei Lister 427 bloodstream form assessed as parasite growth inhibition at 50 uM after 72 hrs by SYBR Green assay relative to control; assay type: functional; details: Lister 427, 72 h, read-out: GI
Leishmania infantum = assay: Antileishmanial activity against Leishmania infantum amastigote form assessed as parasite growth inhibition at 50 uM after 72 hrs by steady-Glo reagent based assay relative to control; assay type: functional; details: read-out: GI
Method in brief: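 Intramacrophage L. infantum amastigotes in THP-1-derived macrophages, tested at 50 μM or in dose-response. Plates held 72 h at 37 °C, 5% CO2. Medium was replaced by PBS, macrophages lysed, and parasites read by Steady-Glo luminescence. High-content imaging gave host cell number, infection ratio (infected/total cells) and parasites per infected cell. Values are means of at least two independent experiments.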

Trypanosoma cruzi = assay: Antitrypanosomal activity against Trypanosoma cruzi amastigote form infected in human U2OS cells assessed as parasite growth inhibition at 50 uM after 72 hrs relative to control; assay type: functional; details: read-out: GI
Method in brief: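 U2OS monolayers grown for 24 h, then infected with tissue-derived trypomastigotes of T. cruzi Y strain. Compounds were added 24 h after infection at 50 μM (single-point) or in dose-response, with 72 h exposure. Plates were fixed, stained and analysed by high-content imaging; activity was normalized to infected and non-infected controls. Means of at least two experiments; benznidazole as reference.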

Trypanosoma brucei [3] = assay: Antitrypanosomal activity against Trypanosoma brucei Lister 427 bloodstream form at 10 uM after 72 hrs by resazurin dye-based assay relative to control; assay type: functional
Trypanosoma brucei [4] = assay: Potentiation of methotrexate-induced antitrypanosomal activity against Trypanosoma brucei Lister 427 bloodstream form at 10 uM after 72 hrs by resazurin dye-based assay relative to control; assay type: functional
CYP1A2 = target: T1, CYP1A2 (Homo sapiens, UniProt P05177); assay: Inhibition of human microsomal CYP1A2 expressed in baculovirus infected BTI-TN-5B1-4 cells at 10 uM incubated for 30 mins by luciferase assay relative to control; assay type: ADME
T1 sequence (P05177 whole entry): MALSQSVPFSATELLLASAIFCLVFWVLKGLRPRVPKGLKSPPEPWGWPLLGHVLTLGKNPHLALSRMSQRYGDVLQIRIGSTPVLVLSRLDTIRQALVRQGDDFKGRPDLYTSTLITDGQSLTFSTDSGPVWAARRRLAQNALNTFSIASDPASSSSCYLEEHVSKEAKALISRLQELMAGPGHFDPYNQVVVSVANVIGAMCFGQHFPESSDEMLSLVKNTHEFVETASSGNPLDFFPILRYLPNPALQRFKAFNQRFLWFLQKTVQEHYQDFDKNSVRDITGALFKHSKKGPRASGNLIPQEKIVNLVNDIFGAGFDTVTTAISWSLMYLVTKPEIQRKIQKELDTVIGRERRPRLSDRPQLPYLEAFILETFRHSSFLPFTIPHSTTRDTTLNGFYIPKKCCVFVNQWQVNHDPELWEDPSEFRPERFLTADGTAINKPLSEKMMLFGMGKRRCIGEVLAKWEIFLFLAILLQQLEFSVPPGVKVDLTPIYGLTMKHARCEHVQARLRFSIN
Method in brief: (§2)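 CYP1A2, 2C9, 2C19, 2D6 and 3A4 in microsomes from baculovirus-infected insect cells, each with a P450-Glo luminogenic substrate. Inhibition read as loss of light; single-point at 10 μM, triplicate.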

Trypanosoma brucei [5] = assay: Potentiation of methotrexate-induced antitrypanosomal activity against Trypanosoma brucei Lister 427 bloodstream form at 10 uM after 72 hrs by resazurin dye-based assay; assay type: functional
hERG (KCNH2) = hERG (KCNH2) (Homo sapiens, UniProt Q12809); assay: Inhibition of human ERG at 10 uM incubated for 2 hrs by fluorescence polarisation assay relative to control
Chain of hERG (KCNH2) (Q12809 whole entry): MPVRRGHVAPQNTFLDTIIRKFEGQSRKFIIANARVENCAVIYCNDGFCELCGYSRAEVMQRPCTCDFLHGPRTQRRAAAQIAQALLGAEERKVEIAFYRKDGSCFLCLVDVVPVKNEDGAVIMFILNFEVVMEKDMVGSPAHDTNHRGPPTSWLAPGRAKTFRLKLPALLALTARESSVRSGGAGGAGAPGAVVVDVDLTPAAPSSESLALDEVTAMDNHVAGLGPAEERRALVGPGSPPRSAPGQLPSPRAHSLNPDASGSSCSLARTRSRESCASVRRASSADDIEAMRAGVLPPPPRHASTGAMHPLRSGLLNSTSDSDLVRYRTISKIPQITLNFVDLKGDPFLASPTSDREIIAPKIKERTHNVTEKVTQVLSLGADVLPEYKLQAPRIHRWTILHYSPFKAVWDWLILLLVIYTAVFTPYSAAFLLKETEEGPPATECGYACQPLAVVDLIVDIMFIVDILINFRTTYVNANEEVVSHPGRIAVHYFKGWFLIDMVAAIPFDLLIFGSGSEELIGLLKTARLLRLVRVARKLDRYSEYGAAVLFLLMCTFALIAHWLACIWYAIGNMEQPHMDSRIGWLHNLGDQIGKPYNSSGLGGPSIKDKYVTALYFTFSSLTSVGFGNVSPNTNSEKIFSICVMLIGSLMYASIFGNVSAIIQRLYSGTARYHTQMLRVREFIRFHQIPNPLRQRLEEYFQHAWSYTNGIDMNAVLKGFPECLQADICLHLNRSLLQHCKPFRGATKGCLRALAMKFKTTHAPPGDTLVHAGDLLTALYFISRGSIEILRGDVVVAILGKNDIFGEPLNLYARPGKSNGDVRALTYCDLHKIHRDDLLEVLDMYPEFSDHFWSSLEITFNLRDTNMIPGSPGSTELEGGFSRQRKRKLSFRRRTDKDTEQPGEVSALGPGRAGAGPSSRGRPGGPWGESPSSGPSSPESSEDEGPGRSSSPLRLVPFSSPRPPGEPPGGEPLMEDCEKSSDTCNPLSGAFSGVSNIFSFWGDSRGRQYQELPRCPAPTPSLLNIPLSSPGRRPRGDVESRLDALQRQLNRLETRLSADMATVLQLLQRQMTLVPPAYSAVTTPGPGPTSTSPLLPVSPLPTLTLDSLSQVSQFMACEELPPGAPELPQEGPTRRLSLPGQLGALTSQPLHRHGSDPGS

CYP2C9 = CYP2C9 (Homo sapiens, UniProt P11712); assay: Inhibition of human microsomal CYP2C9 expressed in baculovirus infected BTI-TN-5B1-4 cells at 10 uM incubated for 30 mins by luciferase assay relative to control; assay type: ADME; method in brief: as §2
Chain of CYP2C9 (P11712 whole entry): as the sequence (P11712 whole entry) above

CYP2C19 = CYP2C19 (Homo sapiens, UniProt P33261); assay: Inhibition of human microsomal CYP2C19 expressed in baculovirus infected BTI-TN-5B1-4 cells at 10 uM incubated for 30 mins by luciferase assay relative to control; assay type: ADME; method in brief: as §2
Chain of CYP2C19 (P33261 whole entry): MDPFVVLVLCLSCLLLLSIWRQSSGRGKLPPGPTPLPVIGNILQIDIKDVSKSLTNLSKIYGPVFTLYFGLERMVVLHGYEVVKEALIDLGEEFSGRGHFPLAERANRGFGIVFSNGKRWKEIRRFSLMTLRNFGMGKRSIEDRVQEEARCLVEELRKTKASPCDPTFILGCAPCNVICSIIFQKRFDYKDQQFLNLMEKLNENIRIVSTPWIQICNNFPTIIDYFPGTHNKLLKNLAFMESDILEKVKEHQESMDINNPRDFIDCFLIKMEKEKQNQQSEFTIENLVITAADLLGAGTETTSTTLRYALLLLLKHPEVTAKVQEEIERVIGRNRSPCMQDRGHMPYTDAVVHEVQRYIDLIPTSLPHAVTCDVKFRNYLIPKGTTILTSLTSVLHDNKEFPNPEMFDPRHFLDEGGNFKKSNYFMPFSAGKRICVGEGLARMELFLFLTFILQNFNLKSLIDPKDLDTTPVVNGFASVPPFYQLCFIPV

CYP2D6 = CYP2D6 (Homo sapiens, UniProt P10635); assay: Inhibition of human microsomal CYP2D6 expressed in baculovirus infected BTI-TN-5B1-4 cells at 10 uM incubated for 30 mins by luciferase assay relative to control; assay type: ADME; method in brief: as §2
Chain of CYP2D6 (P10635 whole entry): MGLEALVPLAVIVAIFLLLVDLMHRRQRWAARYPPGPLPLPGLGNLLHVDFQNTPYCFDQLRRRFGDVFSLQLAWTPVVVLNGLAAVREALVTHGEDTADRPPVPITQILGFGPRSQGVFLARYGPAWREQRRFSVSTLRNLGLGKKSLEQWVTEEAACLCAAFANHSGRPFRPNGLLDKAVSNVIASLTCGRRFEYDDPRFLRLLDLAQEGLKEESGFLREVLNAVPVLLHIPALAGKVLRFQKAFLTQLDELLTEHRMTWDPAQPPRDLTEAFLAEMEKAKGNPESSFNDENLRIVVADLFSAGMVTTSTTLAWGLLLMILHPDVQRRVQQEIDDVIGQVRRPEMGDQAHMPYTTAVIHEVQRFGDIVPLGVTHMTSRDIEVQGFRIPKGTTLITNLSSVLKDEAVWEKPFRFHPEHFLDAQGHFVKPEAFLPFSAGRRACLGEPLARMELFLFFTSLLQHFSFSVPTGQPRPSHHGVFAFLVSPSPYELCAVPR

CYP3A4 = CYP3A4 (Homo sapiens, UniProt P08684); assay: Inhibition of human microsomal CYP3A4 expressed in baculovirus infected BTI-TN-5B1-4 cells at 10 uM incubated for 30 mins by luciferase assay relative to control; assay type: ADME; method in brief: as §2
Chain of CYP3A4 (P08684 whole entry): as the sequence (P08684 whole entry) above

Aurora kinase B = Aurora kinase B (Homo sapiens, UniProt Q96GD4); assay: Inhibition of recombinant full-length human aurora B kinase expressed in baculovirus system at 10 uM using MBP as substrate incubated for 45 mins by ADP-glo kinase assay; details: probe MBP
Chain of Aurora kinase B (Q96GD4 whole entry): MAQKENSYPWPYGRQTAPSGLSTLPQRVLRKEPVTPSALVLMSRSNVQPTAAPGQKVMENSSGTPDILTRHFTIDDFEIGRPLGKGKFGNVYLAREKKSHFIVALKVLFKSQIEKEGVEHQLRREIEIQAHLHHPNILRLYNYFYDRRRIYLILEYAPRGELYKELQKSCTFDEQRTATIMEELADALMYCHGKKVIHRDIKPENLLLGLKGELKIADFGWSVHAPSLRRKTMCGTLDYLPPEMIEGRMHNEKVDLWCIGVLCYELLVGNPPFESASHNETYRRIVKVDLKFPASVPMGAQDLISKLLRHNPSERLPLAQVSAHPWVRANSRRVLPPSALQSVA
Method in brief: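 Aurora B activity measured as ADP formation via coupled luciferase ADP-Glo luminescence; single-point at 10 μM, triplicate.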

[6] = Cytotoxicity against human 786-O cells assessed as inhibition of mitochondrial viability at 10 uM after 6 hrs by CMXRos staining based assay relative to control; assay type: cell-based, 786-0; details: read-out: INH
Method in brief: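 Mitochondrial toxicity monitored by MitoTracker Red CMXRos uptake and high-content imaging; compound at 10 μM, triplicate.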

[7] = Cytotoxicity against human THP1 cells assessed as viable cells at 100 uM after 72 hrs by MTT assay relative to control; assay type: cell-based, THP-1; details: read-out: Activity; method in brief: as §1
[8] = Cytotoxicity against human U2OS cells assessed as viable cells at 50 uM after 72 hrs by MTT assay relative to control; assay type: cell-based; details: read-out: Activity
[9] = target: T2, Pteridine reductase, putative (Trypanosoma brucei) (UniProt Q581W1); assay: Inhibition of Trypanosoma brucei PTR1 at 50 uM using H2B as substrate in presence of NADPH by photometric analysis relative to control
T2 sequence (whole entry): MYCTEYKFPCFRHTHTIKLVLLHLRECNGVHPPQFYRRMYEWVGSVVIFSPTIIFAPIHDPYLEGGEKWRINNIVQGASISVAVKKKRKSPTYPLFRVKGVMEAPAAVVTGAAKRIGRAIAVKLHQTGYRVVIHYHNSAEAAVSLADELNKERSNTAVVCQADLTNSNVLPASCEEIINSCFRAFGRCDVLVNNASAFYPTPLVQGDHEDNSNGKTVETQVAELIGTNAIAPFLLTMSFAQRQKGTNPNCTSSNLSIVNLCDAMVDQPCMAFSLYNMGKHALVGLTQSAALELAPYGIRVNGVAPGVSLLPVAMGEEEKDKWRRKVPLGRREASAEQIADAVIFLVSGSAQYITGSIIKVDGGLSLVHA

[10] = target: T3, Pteridine reductase 1 (Leishmania major) (UniProt Q01782); assay: Inhibition of Leishmania major PTR1 at 50 uM using H2B as substrate in presence of NADPH by photometric analysis relative to control
T3 sequence (whole entry): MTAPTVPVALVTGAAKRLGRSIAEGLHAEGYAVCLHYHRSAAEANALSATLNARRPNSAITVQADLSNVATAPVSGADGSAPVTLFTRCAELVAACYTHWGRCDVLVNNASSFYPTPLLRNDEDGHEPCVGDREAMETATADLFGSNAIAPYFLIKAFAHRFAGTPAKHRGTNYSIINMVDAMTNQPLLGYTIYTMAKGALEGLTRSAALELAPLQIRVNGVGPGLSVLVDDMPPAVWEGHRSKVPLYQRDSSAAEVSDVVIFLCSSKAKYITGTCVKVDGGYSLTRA

[11] = Cytotoxicity against human A549 cells assessed as growth inhibition at 10 uM after 48 hrs by CellTiter-Glo assay relative to control; values are per cent of control; details: A549 cells
WI-38 = assay: Cytotoxicity against human WI38 cells assessed as growth inhibition at 10 uM after 48 hrs by CellTiter-Glo assay relative to control; values are per cent of control; details: wi-38, 48 h, 10 µM

IC50 (Cytochrome P450 2C9): > 100 µM | IC50 (Cytochrome P450 3A4): 98.2 µM
SMILES: O=C(Cn1ccnc1[N+](=O)[O-])NCc1ccccc1 [BENZNIDAZOLE]
CC50 (THP-1): Non-Toxic | CC50 (U2OS): Non-Toxic

SMILES: CN(Cc1cnc2nc(N)nc(N)c2n1)c1ccc(C(=O)N[C@@H](CCC(=O)O)C(=O)O)cc1 [METHOTREXATE]
Activity (Trypanosoma brucei [1]): 24.25%

inhibition at 0.5 h, 10 µM (CYP1A2): 98.4% | inhibition at 0.5 h, 10 µM (CYP2C9): 10% | inhibition at 0.5 h, 10 µM (CYP2C19): 21.7% | inhibition at 0.5 h, 10 µM (CYP2D6): 57.9% | inhibition at 0.5 h, 10 µM (CYP3A4): 22.8% | inhibition at 0.75 h, 10 µM (Aurora kinase B): 0.89% | inhibition [9]: inactive | inhibition [10]: 5.85%
SMILES: CN(C)c1ccc(/C=N/N=C(/N)S)c2ccccc12
inhibition of growth at 50 µM (Trypanosoma brucei [2]): 6.33% | inhibition of growth at 50 µM (Leishmania infantum): 58.3% | inhibition of growth at 50 µM (Trypanosoma cruzi): 8.05% | Activity (Trypanosoma brucei [3]): 26.17% | Activity (Trypanosoma brucei [4]): 63.83% | PF (Trypanosoma brucei [5]): 1.27 | inhibition at 2 h, 10 µM (hERG (KCNH2)): 43% | cytotoxicity at 6 h, 10 µM [6]: -1.7% | viability at 72 h, 100 µM [7]: 9.31% | viability at 72 h, 50 µM [8]: 99.5% | cell growth (% of control) at 48 h, 10 µM [11]: 122% | cell growth (% of control) (WI-38): 162.08%
